Data reported in PubChem BioAssay.
Records with an inconclusive call do not appear. Active and inactive are the calls of the source.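 The calls were made as follows, unless noted: active = growth inhibition above 25% in both replicates, a cutoff set 3 SD above the mean; inconclusive = above 25% in only one replicate; inactive = the rest.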

How the values were obtained:
[1] = OD615 S. cerevisiae growth inhibition, permissive medium, pilot counter-assay, permissive growth control for S. cerevisiae lifespan shortening project (AID 705); details: OD615, 24 h, at 10 µM, active compounds read high
Method in brief: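 Test system: Saccharomyces cerevisiae strain carrying genetically modified DeaD replicative-lifespan system; buffer or medium: SC raffinose/galactose permissive medium; dosing: one dose 10 µM, DMSO 0.25% final; times: 24 h exposure, 30 °C; measured by: OD at 615 nm; read-out basis: growth inhibition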

[2] = Restrictive medium S. cerevisiae growth inhibition, OD615, pilot screen of yeast lifespan reduction project, restrictive growth control (AID 706;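 active = growth inhibition above a set limit, 3 SD over mean compound inhibition, in both replicates, cut at about 43% in these data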;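 also: modified DeaD lifespan yeast strain shifted to restrictive glucose medium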); details: OD615, 48 h, at 10 µM, active compounds read high
Method in brief: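 material = engineered S. cerevisiae DeaD strain | buffer or medium = glucose-based CSMM-D restrictive medium | dosing = one concentration, 10 µM final, 0.25% DMSO | schedule = 4 h pre-growth plus 48 h compound exposure, 30 °C | detection = OD615 absorbance reading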

[3] = viability gain of MRP-1-high H69AR cells under doxorubicin, pilot screen, MRP-1 activator project, CellTiter-Glo, duplicate (AID 807;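 active = viability increase at or above a cutoff of the median across tested compounds plus 3 SD, cut at about 8.5% in these data, passing the limit was not always enough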;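 also: compound pretreatment 18-22 h then 72 h combined with doxorubicin; 0% = doxorubicin alone and 100% = vehicle without doxorubicin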); details: H69AR viability with doxorubicin, CellTiter-Glo luminescence; at 10 µM; active compounds read high
[4] = growth suppression of beta-catenin knockout HCT116, pilot screen, human colon tumor cells (AID 823;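 active = cell viability at or below a set limit in both duplicate runs, the limit being the all-compound median minus 4 SD, cut at about 23% in these data, passing the limit was not always enough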;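 also: 0% = wells killed by 20 µM Hyamine and 100% = untreated DMSO cell wells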); details: CellTiter-Glo, 60 h, at 10 µM, active compounds read low
[5] = growth suppression of PTEN-deleted HCT116, pilot screen, cell-based, HCT116 clonal line, CellTiter-Glo (AID 824;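 active = viability at or below 27.92% in each of two runs, the all-compound median minus 4 SD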;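 also: 0% = 20 µM Hyamine control and 100% = vehicle cell control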); details: 60 h, at 10 µM, active compounds read low
[6] = inhibitors of the yeast RAM network, pilot screen, dse1pr::URA3 reporter, 5-FOA selection (AID 869;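 active = inhibition over a set limit, the all-compound mean plus 3 SD, in both replicate runs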;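 also: 0% = DMSO wells with no growth and 100% = 10 µM 1-NA-PP1 with full growth; RAM network block rescues cells from 5-FOA so hits raise OD615 growth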); details: S. cerevisiae dse1pr::URA3 5-FOA growth, OD615, 2 d; at 10 µM; active compounds read high; strain carries analog-sensitive mutant Cbk1 kinase
[7] = RAM signaling pathway blockade in yeast – S. cerevisiae, Pdr1DBD-CYC8 efflux-inhibited sensitized strain, primary screen (AID 1298;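 active = RAM network inhibition above 8.4% in each of two replicates, 3 SD over the compound average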;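 also: 0% = DMSO untreated cells without growth and 100% = 10 µM 1-NA-PP1 full growth; higher means more yeast growth rescued from 5-FOA killing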); details: S. cerevisiae cbk1-as DSE1-URA3 strain, 5-FOA growth OD615, 2 d; at 50 µM; active compounds read high

NC(=O)c1cc(Cl)cn(-c2ccccc2)c1=O
inactive: growth inhibition [1] -13% | growth inhibition [2] -5.85% | viability increase [3] -0.12% | viability [4] 99.7% | viability [5] 95% | inhibition [6] 1.81% | RAM network inhibition [7] 4.23%

COc1ccc(C2CC(=O)N3CN(c4ccccc4F)CSC3=C2C#N)cc1OC (configuration not stated)
inactive: growth inhibition [1] 7.21% | growth inhibition [2] 19.4% | viability increase [3] -1.47% | viability [4] 107% | viability [5] 95.5% | inhibition [6] 1.22% | RAM network inhibition [7] 1.24%

O=C(CN1C(=O)CCC1=O)Nc1nc(-c2ccccn2)cs1
inactive: growth inhibition [1] -5.94% | growth inhibition [2] -9.21% | viability increase [3] -0.35% | viability [4] 106% | viability [5] 101% | inhibition [6] 0.045% | RAM network inhibition [7] 3.42%

O=C(CN1C(=O)c2ccccc2S1(=O)=O)NC1CC2CCC1C2 (configuration not stated)
inactive: growth inhibition [1] 0.325% | growth inhibition [2] -9.88% | viability increase [3] -1.68% | viability [4] 98.6% | viability [5] 89.9% | inhibition [6] 1.11% | RAM network inhibition [7] -0.63%

COc1cccc(C2CC(c3ccccc3C)n3nc(N)nc3N2)c1 (configuration not stated)
inactive: growth inhibition [1] -7.81% | growth inhibition [2] 7.97% | viability increase [3] -2.32% | viability [4] 107% | viability [5] 86.5% | inhibition [6] 0.35% | RAM network inhibition [7] 8.21%

CCOCCCNC(=O)C(NC(=O)CNC(C)=O)c1ccc(Cl)cc1 (configuration not stated)
inactive: growth inhibition [1] -10.1% | growth inhibition [2] -12.2% | viability increase [3] -0.33% | viability [4] 102% | viability [5] 101% | inhibition [6] 2.1% | RAM network inhibition [7] 2.91%

Clc1ccc(NCn2cncn2)nc1
inactive: growth inhibition [1] 12.6% | growth inhibition [2] 7.94% | viability increase [3] -1.55% | viability [4] 96.5% | viability [5] 93.5% | inhibition [6] 2.67% | RAM network inhibition [7] 3.18%

COc1ccc(NC(=O)[C@H](CCS(C)(=O)=O)N2Cc3ccccc3C2=O)c(OC)c1
inactive: growth inhibition [1] -0.525% | growth inhibition [2] -0.57% | viability increase [3] 0.69% | viability [4] 104% | viability [5] 100% | inhibition [6] 2.29% | RAM network inhibition [7] 1.93%

COc1ccc(-n2c(Cn3c(=O)sc4ccccc43)nnc2SCC(N)=O)cc1
inactive: growth inhibition [1] -10.9% | growth inhibition [2] -0.695% | viability increase [3] 0.09% | viability [4] 101% | viability [5] 101% | inhibition [6] 1.29% | RAM network inhibition [7] 0.06%

CCCCN=C(C)c1c(O)c2ccccc2oc1=O
inactive: growth inhibition [1] -2.92% | growth inhibition [2] 5.07% | viability increase [3] -1.49% | viability [4] 102% | viability [5] 95.9% | inhibition [6] 0.01% | RAM network inhibition [7] -2%

COc1ccccc1CNS(=O)(=O)c1ccc2c(c1)oc(=O)n2C
inactive: growth inhibition [1] -4.47% | growth inhibition [2] -0.685% | viability increase [3] -0.99% | viability [4] 101% | viability [5] 86.7% | inhibition [6] 0.795% | RAM network inhibition [7] 0.32%

NS(=O)(=O)c1ccc(CNC(=O)NC2(c3ccccc3)CC2)cc1
inactive: growth inhibition [1] -14.6% | growth inhibition [2] -6.6% | viability increase [3] -2.9% | viability [4] 102% | viability [5] 87.2% | inhibition [6] 1.08% | RAM network inhibition [7] 3.05%

O=C(NC1CCS(=O)(=O)C1)C1CCCCN1S(=O)(=O)c1ccc(Cl)cc1 (configuration not stated)
inactive: growth inhibition [1] -5.22% | growth inhibition [2] -3.24% | viability increase [3] -1.52% | viability [4] 95% | viability [5] 90.8% | inhibition [6] 1.53% | RAM network inhibition [7] 2.19%

O=C(CSc1ccc2nnc(-c3ccc(Cl)cc3)n2n1)N1CCN(c2ccccc2)CC1
inactive: growth inhibition [1] 20.5% | viability increase [3] -3.11% | viability [4] 96.6% | viability [5] 85.5% | inhibition [6] -0.195% | RAM network inhibition [7] 3.08%
active: growth inhibition [2] 63.7%

CC1Oc2ccccc2C=C1C1/C(=C(/O)c2ccccc2)C(=O)C(=O)N1CCCN(C)C (configuration not stated)
inactive: growth inhibition [1] -3.27% | growth inhibition [2] 2.81% | viability increase [3] -2.78% | viability [4] 95.6% | viability [5] 97% | inhibition [6] -0.25% | RAM network inhibition [7] 0.77%

CC(=O)Nc1ccc2nc(-c3cccs3)[nH]c2c1
inactive: growth inhibition [1] -5.51% | growth inhibition [2] -15.4% | viability increase [3] -2.88% | viability [4] 97.8% | viability [5] 90.3% | inhibition [6] 2.38% | RAM network inhibition [7] 4.66%

O=C(NCCN1CCN(C(=O)Nc2ccccc2)CC1)Nc1ccccc1
inactive: growth inhibition [1] -18.1% | growth inhibition [2] -32.9% | viability increase [3] -0.62% | viability [4] 107% | viability [5] 94.8% | inhibition [6] 1.63% | RAM network inhibition [7] 3%

Cc1cc2nc(-c3cccc(NC(=O)c4ccc(Br)o4)c3C)oc2cc1C
inactive: growth inhibition [1] -0.715% | growth inhibition [2] -9.59% | viability increase [3] 3.53% | viability [4] 87% | viability [5] 84.2% | inhibition [6] 2.33% | RAM network inhibition [7] 2.65%

CN(C)C(=O)N1CCC(C(=O)NCc2ccc(F)cc2)CC1
inactive: growth inhibition [1] 4.29% | growth inhibition [2] 9.94% | viability increase [3] -1.51% | viability [4] 104% | viability [5] 94.7% | inhibition [6] 0.865% | RAM network inhibition [7] 5.08%

Cc1n[nH]c(C)c1S(=O)(=O)N(CC(=O)NC1CCCC1)c1ccc(C(C)C)cc1
inactive: growth inhibition [1] -7.41% | growth inhibition [2] 9.02% | viability increase [3] -3.3% | viability [4] 80.3% | viability [5] 76.9% | inhibition [6] 0.63% | RAM network inhibition [7] 3.37%

CCOC(=O)N1CCN(CC(=O)Nc2cc3c(cc2C(C)=O)OCO3)CC1
inactive: growth inhibition [1] 2.37% | growth inhibition [2] 13% | viability increase [3] -3.17% | viability [4] 94.2% | viability [5] 98.9% | inhibition [6] 0.555% | RAM network inhibition [7] 2.4%

Cc1noc(C)c1S(=O)(=O)N(CC(=O)NCc1ccc2c(c1)OCO2)c1ccc(C(C)C)cc1
inactive: growth inhibition [1] -13.7% | growth inhibition [2] -8.46% | viability increase [3] -2.92% | viability [4] 82.7% | viability [5] 76.2% | inhibition [6] -0.54% | RAM network inhibition [7] 6.57%

N#Cc1cnn(CC2CCCCC2)c1N
inactive: growth inhibition [1] -15.6% | growth inhibition [2] -8.75% | viability increase [3] -0.89% | viability [4] 89.4% | viability [5] 93.2% | inhibition [6] 1.57% | RAM network inhibition [7] 3.68%

O=C(NC1CCCCC1)C(c1ccccc1)N1CCCC1 (configuration not stated)
inactive: growth inhibition [1] 1.67% | growth inhibition [2] -3.42% | viability increase [3] -1.59% | viability [4] 96.6% | viability [5] 97.7% | inhibition [6] 1.43% | RAM network inhibition [7] 5.5%

Cn1ccnc1SCc1cn2cc(Br)ccc2n1
inactive: growth inhibition [1] 2.79% | growth inhibition [2] 22.2% | viability increase [3] -3.12% | viability [4] 91.8% | viability [5] 84.7% | inhibition [6] 1.51% | RAM network inhibition [7] 4.08%

CCOC(=O)c1ccc(NC(=O)CSc2nc3c(c(=O)n2C)SC(C)C3)cc1 (configuration not stated)
inactive: growth inhibition [1] 1.02% | growth inhibition [2] 7.47% | viability increase [3] -2.01% | viability [4] 72.9% | viability [5] 74.3% | inhibition [6] 0.975% | RAM network inhibition [7] 3.08%

CSC1=NCCN1C(=O)Cc1ccc(Cl)cc1
inactive: growth inhibition [1] 1.21% | growth inhibition [2] -7% | viability increase [3] 4.4% | viability [4] 108% | viability [5] 96.7% | inhibition [6] 0.105% | RAM network inhibition [7] -0.15%

Cn1c(Cn2c(=O)sc3ccccc32)nnc1SCC(=O)Nc1cccc(Cl)c1
inactive: growth inhibition [1] -3.44% | growth inhibition [2] -16.1% | viability increase [3] -0.83% | viability [4] 99.6% | viability [5] 98.8% | inhibition [6] 2.58% | RAM network inhibition [7] 2.23%

COc1cc(NC(=O)C2CCCC2)c(OC)cc1Cl
inactive: growth inhibition [1] -8.4% | growth inhibition [2] -12% | viability increase [3] -3.09% | viability [4] 81.9% | viability [5] 78.4% | inhibition [6] 1.02% | RAM network inhibition [7] -0.72%

O=C(CCC1CCCC1)N1CCN(C(=O)c2ccco2)CC1
inactive: growth inhibition [1] -5.94% | growth inhibition [2] -2.57% | viability increase [3] -3.59% | viability [4] 86.3% | viability [5] 83.2% | inhibition [6] 1.39% | RAM network inhibition [7] 0.98%

COc1ccc(OCC(O)CN2CCCCC2)cc1 (configuration not stated)
inactive: growth inhibition [1] -7.21% | growth inhibition [2] -11.1% | viability increase [3] -1.52% | viability [4] 95% | viability [5] 101% | inhibition [6] 1.59% | RAM network inhibition [7] 0.52%

CCC(=O)N1CC2(C)CN(C(=O)CC)CC(C)(C1)C2
inactive: growth inhibition [1] -6.27% | growth inhibition [2] -24.9% | viability increase [3] -0.75% | viability [4] 95.3% | viability [5] 97% | inhibition [6] 1.59% | RAM network inhibition [7] -0.16%

O=C(CN1CCOc2ccccc21)NC1CCCCCCC1
inactive: growth inhibition [1] -14.2% | growth inhibition [2] 21.8% | viability increase [3] -5.54% | viability [4] 75.5% | viability [5] 78.2% | inhibition [6] 1.38% | RAM network inhibition [7] 0.83%

O=C1C=C(N(CCO)CCO)C2(CCCCC2)O1
inactive: growth inhibition [1] -14.1% | growth inhibition [2] -18.7% | viability increase [3] -1.83% | viability [4] 90.1% | viability [5] 96% | inhibition [6] 1.23% | RAM network inhibition [7] 2%

COC1=C(OC)c2ccccc2C(C(=O)O)N/C1=C(/C)Nc1ccncc1 (configuration not stated)
inactive: growth inhibition [1] -5.63% | growth inhibition [2] -2.54% | viability increase [3] -0.91% | viability [4] 94.7% | viability [5] 91.5% | inhibition [6] 1.11% | RAM network inhibition [7] -1.82%

Cc1nccn1-c1ncnc2sc3c(c12)CCCC3
inactive: growth inhibition [1] -7.46% | growth inhibition [2] 0.84% | viability increase [3] -3.49% | viability [4] 95.3% | viability [5] 93.5% | inhibition [6] 1.15% | RAM network inhibition [7] 2.86%
